Experimental data: ChEMBL document CHEMBL1166015, “Design, synthesis, and docking of highly hypolipidemic agents: Schizosaccharomyces pombe as a new model for evaluating alpha-asarone-based HMG-CoA reductase inhibitors” (Bioorg Med Chem, 2010)

What was measured:
[1] = biological target: T1, 3-hydroxy-3-methylglutaryl-coenzyme A reductase (Schizosaccharomyces pombe 972h-, UniProt Q10283); assay: Inhibition of Schizosaccharomyces pombe HMG-CoA reductase by spectrophotometry; details: read-out: IC50
T1 sequence (Q10283 whole entry): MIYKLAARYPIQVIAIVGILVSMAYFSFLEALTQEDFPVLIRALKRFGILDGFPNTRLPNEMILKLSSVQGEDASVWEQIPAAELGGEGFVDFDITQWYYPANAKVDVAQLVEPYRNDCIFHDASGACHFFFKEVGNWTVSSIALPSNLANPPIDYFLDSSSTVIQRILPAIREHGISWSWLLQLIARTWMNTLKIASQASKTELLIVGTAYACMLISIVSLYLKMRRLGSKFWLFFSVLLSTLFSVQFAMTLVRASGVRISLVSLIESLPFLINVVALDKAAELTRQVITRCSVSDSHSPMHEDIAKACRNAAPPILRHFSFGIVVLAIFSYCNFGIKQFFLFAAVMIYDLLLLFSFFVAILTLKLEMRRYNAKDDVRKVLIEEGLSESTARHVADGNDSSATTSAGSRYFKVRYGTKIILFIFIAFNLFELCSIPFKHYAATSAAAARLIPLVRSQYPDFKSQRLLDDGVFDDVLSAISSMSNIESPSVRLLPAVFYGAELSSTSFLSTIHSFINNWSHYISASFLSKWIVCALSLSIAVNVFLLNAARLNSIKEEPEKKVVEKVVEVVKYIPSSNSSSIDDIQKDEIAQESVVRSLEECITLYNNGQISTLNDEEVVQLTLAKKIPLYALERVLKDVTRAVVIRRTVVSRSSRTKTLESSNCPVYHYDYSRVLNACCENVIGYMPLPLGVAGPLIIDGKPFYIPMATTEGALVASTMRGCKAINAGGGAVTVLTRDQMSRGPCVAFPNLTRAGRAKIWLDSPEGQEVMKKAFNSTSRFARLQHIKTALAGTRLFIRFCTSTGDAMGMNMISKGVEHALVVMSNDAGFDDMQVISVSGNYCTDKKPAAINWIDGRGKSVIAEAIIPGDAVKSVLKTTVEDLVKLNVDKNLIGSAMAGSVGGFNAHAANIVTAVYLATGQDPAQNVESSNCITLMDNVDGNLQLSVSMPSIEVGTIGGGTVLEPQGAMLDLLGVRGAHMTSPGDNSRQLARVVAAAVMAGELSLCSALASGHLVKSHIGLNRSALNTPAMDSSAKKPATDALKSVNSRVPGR
Method in brief: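 Membrane HMGR partially purified from S. pombe 972 h (YPD, 28 °C, 48 h) via centrifugation, Triton X-100 solubilization, 65 °C heat step, ammonium sulfate and calcium phosphate gel. Enzyme activated 37 °C 30 min, pre-incubated with compound (DMSO stocks 1–5 mM) 30 min at 37 °C. Assay: 200 µg enzyme, 0.13 mM HMG-CoA, 50 mM Tris-HCl pH 7.5; started with 0.13 mM NADPH; A340 decrease over 2 min; triplicate; IC50 derived.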

Mus musculus [2] = assay: Hypolipidemic activity in ICR mouse assessed as decrease in Tyloxapol-induced total cholesterol level at 50 mg/kg, ip administered 1 hr before Tyloxapol challenge and 22, 48 hrs after Tyloxapol challenge measured after 22 hrs relative to control; format: functional; design: scale not given: the % may be the effect or the level left; details: route oral, in the assay text read “po administered” for “ip administered”
Method in brief: (§1)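 Male ICR mice (24–27 g), groups of six. Hyperlipidemia induced by ip Tyloxapol (Triton WR 1339) 400 mg/kg in water. Drug given at 5 mL/kg 1 h before and 22 and 48 h after injection; vehicle controls. Blood drawn 22 h post-injection by periorbital bleeding. Serum total cholesterol, HDL-C and triglycerides measured on an automatic analyzer; LDL-C by the Friedewald equation. Values are % of the Tyloxapol group, mean ± SE.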

Mus musculus [3] = assay: Hypolipidemic activity in ICR mouse assessed as decrease in Tyloxapol-induced total cholesterol level at 100 mg/kg, ip administered 1 hr before Tyloxapol challenge and 22, 48 hrs after Tyloxapol challenge measured after 22 hrs relative to control; format: functional; design: scale not given: the % may be the effect or the level left; details: route oral, in the assay text read “po administered” for “ip administered”; method in brief: as §1
Mus musculus [4] = assay: Hypolipidemic activity in ICR mouse assessed as decrease in Tyloxapol-induced LDL-cholesterol level at 50 mg/kg, ip administered 1 hr before Tyloxapol challenge and 22, 48 hrs after Tyloxapol challenge measured after 22 hrs relative to control; format: functional; design: scale not given: the % may be the effect or the level left; details: route oral, in the assay text read “po administered” for “ip administered”; method in brief: as §1
Mus musculus [5] = assay: Hypolipidemic activity in ICR mouse assessed as decrease in Tyloxapol-induced LDL-cholesterol level at 100 mg/kg, ip administered 1 hr before Tyloxapol challenge and 22, 48 hrs after Tyloxapol challenge measured after 22 hrs relative to control; format: functional; design: scale not given: the % may be the effect or the level left; details: route oral, in the assay text read “po administered” for “ip administered”; method in brief: as §1
Mus musculus [6] = assay: Hypolipidemic activity in ICR mouse assessed as decrease in Tyloxapol-induced HDL-cholesterol level at 50 mg/kg, ip administered 1 hr before Tyloxapol challenge and 22, 48 hrs after Tyloxapol challenge measured after 22 hrs relative to control; format: functional; design: scale not given: the % may be the effect or the level left; details: route oral, in the assay text read “po administered” for “ip administered”; method in brief: as §1
Mus musculus [7] = assay: Hypolipidemic activity in ICR mouse assessed as decrease in Tyloxapol-induced HDL-cholesterol level at 100 mg/kg, ip administered 1 hr before Tyloxapol challenge and 22, 48 hrs after Tyloxapol challenge measured after 22 hrs relative to control; format: functional; design: scale not given: the % may be the effect or the level left; details: route intraperitoneal; method in brief: as §1
Mus musculus [8] = assay: Hypolipidemic activity in ICR mouse assessed as decrease in Tyloxapol-induced triglyceride level at 50 mg/kg, ip administered 1 hr before Tyloxapol challenge and 22, 48 hrs after Tyloxapol challenge measured after 22 hrs relative to control; format: functional; design: scale not given: the % may be the effect or the level left; details: route intraperitoneal; method in brief: as §1
Mus musculus [9] = assay: Hypolipidemic activity in ICR mouse assessed as decrease in Tyloxapol-induced triglyceride level at 100 mg/kg, ip administered 1 hr before Tyloxapol challenge and 22, 48 hrs after Tyloxapol challenge measured after 22 hrs relative to control; format: functional; design: scale not given: the % may be the effect or the level left; details: route intraperitoneal; method in brief: as §1
Mus musculus [10] = assay: Hypolipidemic activity in high cholesterol diet fed ICR mouse assessed as reduction of total cholesterol level at 50 mg/kg, ip after 12 hrs of last cholesterol challenge relative to control; format: functional; design: scale not given: the % may be the effect or the level left; details: route intraperitoneal
Method in brief: (§2)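 Male ICR mice (24–27 g), six per group, were fed a high-cholesterol diet ad libitum for 6 days (1.0% cholesterol, 0.5% sodium cholate, 5% butter, 30% sucrose, 10% casein, 53.5% chow). Basal-diet mice served as controls. Dosing was 5 mL/kg and solutions were made fresh. Mice were fasted 12 h before sacrifice and bled periorbitally. Serum TC, HDL-C and TG were read on an analyzer, with LDL-C by Friedewald.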

Mus musculus [11] = assay: Hypolipidemic activity in high cholesterol diet fed ICR mouse assessed as reduction of total cholesterol level at 100 mg/kg/day, ip after 12 hrs of last cholesterol challenge relative to control; format: functional; design: scale not given: the % may be the effect or the level left; details: route intraperitoneal; method in brief: as §2
Mus musculus [12] = assay: Hypolipidemic activity in high cholesterol diet fed ICR mouse assessed as reduction of triglyceride level at 50 mg/kg/day, po after 12 hrs of last cholesterol challenge relative to control; design: scale not given: the % may be the effect or the level left
Mus musculus [13] = assay: Hypolipidemic activity in high cholesterol diet fed ICR mouse assessed as reduction of triglyceride level at 100 mg/kg/day, po after 12 hrs of last cholesterol challenge relative to control; design: scale not given: the % may be the effect or the level left
Mus musculus [14] = assay: Hypolipidemic activity in high cholesterol diet fed ICR mouse assessed as reduction of LDL cholesterol level at 50 mg/kg/day, po after 12 hrs of last cholesterol challenge relative to control; design: scale not given: the % may be the effect or the level left
Mus musculus [15] = assay: Hypolipidemic activity in high cholesterol diet fed ICR mouse assessed as reduction of HDL cholesterol level at 50 mg/kg/day, po after 12 hrs of last cholesterol challenge relative to control; design: scale not given: the % may be the effect or the level left
Mus musculus [16] = assay: Hypolipidemic activity in high cholesterol diet fed ICR mouse assessed as reduction of LDL cholesterol level at 100 mg/kg/day, po after 12 hrs of last cholesterol challenge relative to control; design: scale not given: the % may be the effect or the level left
Mus musculus [17] = assay: Hypolipidemic activity in high cholesterol diet fed ICR mouse assessed as reduction of HDL cholesterol level at 100 mg/kg/day, po after 12 hrs of last cholesterol challenge relative to control; design: scale not given: the % may be the effect or the level left

CCCCCc1cc(OC)c(OC)cc1OC
IC50 [1]: 84.6 µM

C=CCc1cc(OC)c(OCC(=O)O)cc1[N+](=O)[O-]
IC50 [1]: 144 µM

C=CCc1ccc(OCCNC(=O)c2cccc(Cl)c2)c(OC)c1
IC50 [1]: 239 µM

C/C=C/c1cc(OC)c(OC)cc1N
IC50 [1]: 167 µM

CCCc1ccc(OCC(=O)O)c(OC)c1
Activity (Mus musculus [2]): -21.28%
Activity (Mus musculus [3]): -22.59%
Activity (Mus musculus [4]): -32.56%
Activity (Mus musculus [5]): -39.12%
Activity (Mus musculus [6]): -18.23%
Activity (Mus musculus [7]): -15.32%
Activity (Mus musculus [8]): -32.46%
Activity (Mus musculus [9]): -29.89%
Activity (Mus musculus [10]): -32.83%
Activity (Mus musculus [11]): -25.66%
Activity (Mus musculus [12]): -38.38%
Activity (Mus musculus [13]): -27.55%
Activity (Mus musculus [14]): -33.54%
Activity (Mus musculus [15]): -15.66%
Activity (Mus musculus [16]): -44.51%
Activity (Mus musculus [17]): -19.33%

CCCc1cc(OC)c(OCC(=O)OC)cc1[N+](=O)[O-]
Activity (Mus musculus [2]): -68.64%
Activity (Mus musculus [3]): -60.1%
Activity (Mus musculus [4]): -45.69%
Activity (Mus musculus [5]): -33.33%
Activity (Mus musculus [6]): -23.15%
Activity (Mus musculus [7]): -25.81%
Activity (Mus musculus [8]): -11.99%
Activity (Mus musculus [9]): -19.91%
Activity (Mus musculus [10]): -48.64%
Activity (Mus musculus [11]): -39.51%
Activity (Mus musculus [12]): -41.98%
Activity (Mus musculus [13]): -28.78%
Activity (Mus musculus [14]): -21.13%
Activity (Mus musculus [15]): -11.36%
Activity (Mus musculus [16]): -16.76%
Activity (Mus musculus [17]): -11.43%
